In brackets after ≈: the same amount, converted by molar mass.
Experiments:
Format in all cases: functional
Helicobacter pylori [1] = assay: Anti-bacterial activity against Helicobacter pylori Clinical isolate F1 measured after 72 hrs incubation by modified broth dilution method
Helicobacter pylori [2] = assay: Bactericidal activity against Helicobacter pylori Clinical isolate F1 measured after 72 hrs of incubation under microaerophilic conditions by modified broth dilution method; conditions: read-out: MBC99.9
Procedure, shortened: (§1)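 H. pylori (NCTC 11637, F1, 23, F4). Wells with no visible growth in the MIC assay spotted (10 μL) onto Skirrow agar. Plates incubated 72 h at 37 °C, microaerophilic, 100% humidity. MBC = concentration killing 99.9% of the initial inoculum. Triplicate, on at least three different days.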

Helicobacter pylori [3] = assay: Anti-bacterial activity against Helicobacter pylori Clinical isolate 23 measured after 72 hrs incubation by modified broth dilution method
Helicobacter pylori [4] = assay: Bactericidal activity against Helicobacter pylori Clinical isolate 23 measured after 72 hrs of incubation under microaerophilic conditions by modified broth dilution method; conditions: read-out: MBC99.9; procedure, shortened: as §1
Helicobacter pylori [5] = assay: Anti-bacterial activity against Helicobacter pylori NCTC 11637 measured after 72 hrs incubation by modified broth dilution method
Helicobacter pylori [6] = assay: Bactericidal activity against Helicobacter pylori NCTC 11637 measured after 72 hrs of incubation under microaerophilic conditions by modified broth dilution method; conditions: read-out: MBC99.9; procedure, shortened: as §1
Helicobacter pylori [7] = assay: Anti-bacterial activity against Helicobacter pylori Clinical isolate F4 measured after 72 hrs incubation by modified broth dilution method
Helicobacter pylori [8] = assay: Bactericidal against Helicobacter pylori Clinical isolate F4 measured after 72 hrs of incubation under microaerophilic conditions by modified broth dilution method; conditions: read-out: MBC99.9; procedure, shortened: as §1
Helicobacter pylori [9] = assay: Anti-bacterial activity against Helicobacter pylori measured after 72 hrs incubation by modified broth dilution method
Helicobacter pylori [10] = assay: Bactericidal against Helicobacter pylori measured after 72 hrs of incubation under microaerophilic conditions by modified broth dilution method; conditions: for MBC: Helicobacter pylori, read-out: MBC99.9
Procedure, shortened: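 Wells with no visible growth in the MIC assay spotted (10 μL) onto Skirrow agar. Plates incubated 72 h at 37 °C, microaerophilic, 100% humidity. Triplicate, on at least three different days.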

| MIC (Helicobacter pylori [1]) | MIC (Helicobacter pylori [3]) | MIC (Helicobacter pylori [5]) | MIC (Helicobacter pylori [7]) | MIC50 (Helicobacter pylori [9]) | MIC90 (Helicobacter pylori [9]) | Structure (SMILES) | MBC (Helicobacter pylori [2]) | MBC (Helicobacter pylori [4]) | MBC (Helicobacter pylori [6]) | MBC (Helicobacter pylori [8]) | MBC90 (Helicobacter pylori [10]) | MBC (Helicobacter pylori [10]) |
| --- | --- | --- | --- | --- | --- | --- | --- | --- | --- | --- | --- | --- |
| 64 µg/mL (≈ 197 µM) | 64 µg/mL (≈ 197 µM) | 128 µg/mL (≈ 394 µM) | 128 µg/mL (≈ 394 µM) | 64 µg/mL (≈ 197 µM) | 128 µg/mL (≈ 394 µM) | COc1cc(C=O)cc(/N=N/c2ccc(Cl)c(Cl)c2)c1O | 64 µg/mL (≈ 197 µM) | 128 µg/mL (≈ 394 µM) | 128 µg/mL (≈ 394 µM) | 128 µg/mL (≈ 394 µM) | 128 µg/mL (≈ 394 µM) |  |
| 4 µg/mL (≈ 14.1 µM) | 4 µg/mL (≈ 14.1 µM) | 4 µg/mL (≈ 14.1 µM) | 2 µg/mL (≈ 7.03 µM) | 4 µg/mL (≈ 14.1 µM) | 4 µg/mL (≈ 14.1 µM) | COc1ccc(/N=N/c2cc(C(C)C)c(O)cc2C)cc1 | 4 µg/mL (≈ 14.1 µM) | 4 µg/mL (≈ 14.1 µM) | 4 µg/mL (≈ 14.1 µM) | 2 µg/mL (≈ 7.03 µM) | 4 µg/mL (≈ 14.1 µM) |  |
| 128 µg/mL (≈ 429 µM) | > 128 µg/mL | > 128 µg/mL | 128 µg/mL (≈ 429 µM) | 128 µg/mL (≈ 429 µM) | > 128 µg/mL | COc1ccc(/N=N/c2cc(C(C)C)c(OC)cc2C)cc1 | > 128 µg/mL | > 128 µg/mL | > 128 µg/mL | 128 µg/mL (≈ 429 µM) | >128 µg/mL |  |
| 128 µg/mL (≈ 453 µM) | 64 µg/mL (≈ 227 µM) | 128 µg/mL (≈ 453 µM) | 64 µg/mL (≈ 227 µM) | 64 µg/mL (≈ 227 µM) | 128 µg/mL (≈ 453 µM) | C=CCc1cc(/N=N/c2ccccc2C)c(O)c(OC)c1 | 128 µg/mL (≈ 453 µM) | 64 µg/mL (≈ 227 µM) | 128 µg/mL (≈ 453 µM) | 64 µg/mL (≈ 227 µM) | 128 µg/mL (≈ 453 µM) |  |
| 128 µg/mL (≈ 274 µM) | 128 µg/mL (≈ 274 µM) | > 128 µg/mL | > 128 µg/mL | > 128 µg/mL | > 128 µg/mL | Cc1cc(O)c(C(C)C)cc1C1(c2cc(C(C)C)c(O)cc2C)OS(=O)(=O)c2ccccc21 | 128 µg/mL (≈ 274 µM) | > 128 µg/mL | > 128 µg/mL | > 128 µg/mL | >128 µg/mL |  |
| 64 µg/mL (≈ 426 µM) | 64 µg/mL (≈ 426 µM) | 64 µg/mL (≈ 426 µM) | 64 µg/mL (≈ 426 µM) | 64 µg/mL (≈ 426 µM) | 64 µg/mL (≈ 426 µM) | Cc1ccc(C(C)C)cc1O [CARVACROL] | 64 µg/mL (≈ 426 µM) | 64 µg/mL (≈ 426 µM) | 64 µg/mL (≈ 426 µM) | 64 µg/mL (≈ 426 µM) |  | 64 µg/mL (≈ 426 µM) |
| 64 µg/mL (≈ 426 µM) | 128 µg/mL (≈ 852 µM) | 128 µg/mL (≈ 852 µM) | 64 µg/mL (≈ 426 µM) | 64 µg/mL (≈ 426 µM) | 128 µg/mL (≈ 852 µM) | Cc1ccc(C(C)C)c(O)c1 [THYMOL] | 64 µg/mL (≈ 426 µM) | 128 µg/mL (≈ 852 µM) | 128 µg/mL (≈ 852 µM) | 64 µg/mL (≈ 426 µM) |  | 128 µg/mL (≈ 852 µM) |
| > 128 µg/mL | > 128 µg/mL | 128 µg/mL (≈ 402 µM) | > 128 µg/mL | > 128 µg/mL | > 128 µg/mL | C=CCc1cc(/N=N/c2cccc3ccccc23)c(O)c(OC)c1 | > 128 µg/mL | > 128 µg/mL | 128 µg/mL (≈ 402 µM) | > 128 µg/mL | >128 µg/mL |  |
| 128 µg/mL (≈ 375 µM) | 128 µg/mL (≈ 375 µM) | > 128 µg/mL | > 128 µg/mL | 128 µg/mL (≈ 375 µM) | > 128 µg/mL | CC(=O)Oc1cc(C)c(/N=N/c2ccc([N+](=O)[O-])cc2)cc1C(C)C | 128 µg/mL (≈ 375 µM) | 128 µg/mL (≈ 375 µM) | > 128 µg/mL | > 128 µg/mL | >128 µg/mL |  |
| 128 µg/mL (≈ 306 µM) | 128 µg/mL (≈ 306 µM) | > 128 µg/mL | 128 µg/mL (≈ 306 µM) | 128 µg/mL (≈ 306 µM) | > 128 µg/mL | COc1ccc(/N=N/c2cc(C(C)C)c(O)c(/N=N/c3ccc(OC)cc3)c2C)cc1 | > 128 µg/mL | > 128 µg/mL | > 128 µg/mL | > 128 µg/mL | >128 µg/mL |  |
| 64 µg/mL (≈ 204 µM) | 128 µg/mL (≈ 409 µM) | 64 µg/mL (≈ 204 µM) | 64 µg/mL (≈ 204 µM) | 64 µg/mL (≈ 204 µM) | 128 µg/mL (≈ 409 µM) | C=CCc1cc(/N=N/c2ccc([N+](=O)[O-])cc2)c(O)c(OC)c1 | 64 µg/mL (≈ 204 µM) | 128 µg/mL (≈ 409 µM) | 64 µg/mL (≈ 204 µM) | 128 µg/mL (≈ 409 µM) | 128 µg/mL (≈ 409 µM) |  |

| Structure (SMILES) | MIC (Helicobacter pylori [1]) | MIC (Helicobacter pylori [3]) | MIC (Helicobacter pylori [5]) | MIC (Helicobacter pylori [7]) | MIC50 (Helicobacter pylori [9]) | MIC90 (Helicobacter pylori [9]) | MBC (Helicobacter pylori [2]) | MBC (Helicobacter pylori [4]) | MBC (Helicobacter pylori [6]) | MBC (Helicobacter pylori [8]) | MBC90 (Helicobacter pylori [10]) | MBC (Helicobacter pylori [10]) |
| --- | --- | --- | --- | --- | --- | --- | --- | --- | --- | --- | --- | --- |
| C=CCc1ccc(O)c(OC)c1 [EUGENOL] | 64 µg/mL (≈ 390 µM) | 64 µg/mL (≈ 390 µM) | 32 µg/mL (≈ 195 µM) | 64 µg/mL (≈ 390 µM) | 64 µg/mL (≈ 390 µM) | 64 µg/mL (≈ 390 µM) | 128 µg/mL (≈ 780 µM) | 64 µg/mL (≈ 390 µM) | 64 µg/mL (≈ 390 µM) | 64 µg/mL (≈ 390 µM) | 64 µg/mL (≈ 390 µM) |  |
